These results are taken from ChEMBL document CHEMBL1125137, “Synthesis and structure-activity relationships of N,N'-di-o-tolylguanidine analogues, high-affinity ligands for the haloperidol-sensitive sigma receptor” (J Med Chem, 1990).

The target of one test is sigma receptor (guinea pig). The test is described as follows: In vitro inhibitory activity against [3H]- (+)-3-PPP binding to sigma receptor in guinea pig brain membrane homogenates.
`N=C(N)N(c1ccccc1)c1ccccc1` returned an IC50 of more than 100 µM.

For the next test, the target named is Glutamate [NMDA] receptor. The test is described as follows: In vitro inhibitory activity against [3H]-TCP binding to PCP receptor in guinea pig brain membrane homogenates. The class given is cell membranes, Cavia porcellus. The method, boiled down:
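Displacement of 1.8 nM [3H]TCP (100 Ci/mmol) from guinea pig brain membranes (800 μg protein/mL, 50 mM Tris-HCl pH 7.4). Incubation 45 min at room temperature. Nonspecific binding defined by 10 μM PCP. Vacuum filtration on glass-fiber filters, two washes, scintillation counting. IC50 interpolated from semilog displacement curves.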
As for `Cc1cccc(NC(=N)Nc2cccc(C)c2)c1`, the IC50 worked out at 0.37 µM.
The same measure, in the same setting: as for `CCc1ccccc1N=C(N)Nc1ccccc1CC`, the figure is 0.358 µM; as for `Cc1cccc(C)c1N=C(N)Nc1c(C)cccc1C`, 32 µM; as for `Cc1cc([N+](=O)[O-])ccc1NC(N)=Nc1cccc(O)c1`, 37 µM.
Same read-out and setting: as for `NC(=Nc1ccccc1I)Nc1ccccc1I`, the figure is 0.21 µM.
`NC1=Nc2ccccc2CN1c1ccccc1` registered an IC50 of more than 10 µM.
Still for that read-out and setting: as for `Cc1ccccc1/N=C(/N)Nc1cccc(O)c1`, the figure is 2.5 µM.
The same measure, in the same setting: as for `N=C(NCc1ccccc1)NCc1ccccc1`, the figure is 6.8 µM.
On the same count and under the same terms, for `Cc1cc([N+](=O)[O-])ccc1NC(=N)Nc1ccc([N+](=O)[O-])cc1C` the value was 4.3 µM; for `CN=C(NC1CCCCC1)NC1CCCCC1`, more than 10 µM.
Take `NC1=NCCN1c1ccccc1`: the IC50 is more than 10 µM.
Compound `Cc1ccccc1/N=C(/N)Nc1ccc(N)cc1C` showed an IC50 of 4.35 µM.
The same measure, in the same setting: for `N=C(NC1CCCCC1)NC12CC3CC(CC(C3)C1)C2` the value was more than 10 µM; for `N=C(NC1C2CC3CC(C2)CC1C3)NC1C2CC3CC(C2)CC1C3` (stereo not drawn), more than 10 µM; for `CNC(=N)NC`, more than 10 µM.
On the same count and under the same terms, as for `N=C(NC12CC3CC(CC(C3)C1)C2)NC12CC3CC(CC(C3)C1)C2`, the figure is more than 10 µM; as for `N=C(Nc1ccccc1)Nc1ccccc1`, 3.45 µM; as for `Cc1ccccc1N=C(N)Nc1ccccc1N`, 12 µM.
On the same count and under the same terms, as for `Cc1ccccc1/N=C(/N)Nc1c(C)cccc1C`, the figure is 1.9 µM.
`CCc1cccc(NC(=N)Nc2cccc(CC)c2)c1` came in with a half-maximal inhibitory concentration (IC50) of 0.082 µM. Compared with the last compound, the IC50 is about 23-fold lower.
For `ONC(=NC1CCCCC1)NC1CCCCC1`, the IC50 is more than 10 µM.
Same read-out and setting: for `Cc1ccccc1N=C(N)NC1CCCCC1` the value was more than 10 µM.
Same read-out and setting: as for `Cc1cc(N)ccc1NC(=N)Nc1ccc(N)cc1C`, the figure is more than 100 µM; as for `Cc1ccccc1N=C(N)Nc1ccccc1I`, 2.05 µM.
Still for that read-out and setting: as for `Cc1cc(Br)ccc1N=C(N)Nc1ccc(Br)cc1C`, the figure is more than 10 µM.
With `CCCCNC(=N)NCCCC`, the IC50 was 49 µM. In other words, the double-digit micromolar range.
Still for that read-out and setting: as for `NC(=Nc1ccc(Br)cc1)Nc1ccc(Br)cc1`, the figure is 34 µM.
Same read-out and setting: for `N=C(Nc1ccccc1C(F)(F)F)Nc1ccccc1C(F)(F)F` the value was 4.15 µM; for `Cc1ccc(N=C(N)Nc2ccc(C)cc2)cc1`, 31 µM.
`Cc1ccccc1NC(N)=Nc1ccccc1[N+](=O)[O-]` gave an IC50 of 2.1 µM. Compared with the last compound, the IC50 is about 15-fold lower.
Same read-out and setting: for `Cc1ccccc1/N=C(/N)Nc1ccc([N+](=O)[O-])cc1C` the value was 5.7 µM.
Regarding `Cc1ccccc1/N=C(\N)NC12CC3CC(CC(C3)C1)C2`, the IC50 is 32 µM.
Regarding `NC(=NC1CCCCC1)NC1CCCCC1`, the IC50 was more than 10 µM.
The same measure, in the same setting: for `Cc1ccccc1NC(=N)Nc1ccccc1C` [DITOLYLGUANIDINE] the value was 7.8 µM.

For another test, the target named is Glutamate [NMDA] receptor. In words: (§1) In vitro inhibitory activity against [3H](+)-MK-801 binding to PCP receptor in guinea pig brain membrane homogenates. The class given is cell membranes, Cavia porcellus. The method, boiled down: (§2)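 [3H](+)-MK-801 (97 Ci/mmol) at 1 nM final with guinea pig brain membranes at 150 μg protein/mL. Assay and filtration buffer was 5 mM Tris-HCl pH 7.4. Incubation 4 h at 25 °C. Nonspecific binding measured with 10 μM TCP or MK-801. Bound ligand collected by glass-fiber filtration and counted by scintillation. IC50 taken from displacement curves.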
`CC(C)c1ccccc1N=C(N)Nc1ccccc1C(C)C` displayed an IC50 of 0.275 µM.
On the same count and under the same terms, as for `Cc1cccc(NC(=N)Nc2cccc(C)c2)c1`, the figure is 0.33 µM; as for `N=C(Nc1ccccc1I)NC1CC2CCC1C2` (stereo not drawn), more than 10 µM.
On the same count and under the same terms, for `CCc1ccccc1N=C(N)Nc1ccccc1CC` the value was 0.82 µM; for `NC1=Nc2ccccc2-c2ccccc2N1`, more than 10 µM.
Same read-out and setting: for `NC(=Nc1ccccc1I)Nc1ccccc1I` the value was 0.24 µM.
For `NC(=Nc1ccccc1-c1ccccc1)NC12CC3CC(CC(C3)C1)C2`, the IC50 was more than 10 µM.
The same measure, in the same setting: for `N=C(Nc1ccccc1/C=C/c1ccccc1)NC12CC3CC(CC(C3)C1)C2` the value was 3.5 µM; for `Cc1ccccc1/N=C(\N)NC12CC3CC(C)(CC(C)(C3)C1)C2`, 2 µM; for `CCCCCCCCN=C(NC1CCCCC1)NC1CCCCC1`, more than 10 µM.
For the compound `N=C(Nc1ccccc1CCc1ccccc1)NC12CC3CC(CC(C3)C1)C2`, the IC50 is more than 10 µM.
Same read-out and setting: as for `N=C(Nc1ccccc1/C=C/c1ccccc1)NC1C2CC3CC(C2)CC1C3` (stereo not drawn), the figure is more than 10 µM.
Same read-out and setting: as for `Cc1ccccc1N/C(N)=N/C1CC[C@@]2(C)C(=CCC3C2CC[C@@]2(C)C3CC[C@@H]2C(C)CCCC(C)C)C1` (stereo partly drawn), the figure is more than 10 µM; as for `N=C(NC1C[C@H]1c1ccccc1)NC12CC3CC(CC(C3)C1)C2` (stereo partly drawn), more than 10 µM.
The same measure, in the same setting: as for `N=C(NC1CC2CCC1C2)NC1CC2CCC1C2` (stereo not drawn) [listing 1 of 2 here], the figure is more than 10 µM.
In the case of `CC12CC3CC(C)(C1)CC(/N=C(\N)Nc1ccccc1I)(C3)C2`, the IC50 is 4 µM. This counts as single-digit micromolar.
The same measure, in the same setting: as for `N=C(Nc1ccccc1I)NC1C2CC3CC(C2)CC1C3` (stereo not drawn), the figure is more than 10 µM; as for `CC(=O)[C@H]1CCC2C3CC=C4CC(/N=C(\N)Nc5ccccc5C)CC[C@]4(C)C3CC[C@@]21C` (stereo partly drawn), more than 10 µM.
Same read-out and setting: for `CC1(C)C2CCC1(C)C(/N=C(\N)Nc1ccccc1I)C2` (stereo not drawn) the value was more than 10 µM; for `NC(=Nc1ccccc1I)NC12CC3CC(CC(C3)C1)C2`, more than 10 µM; for `N=C(NC1CC2CCC1C2)NC1CC2CCC1C2` (stereo not drawn) [listing 2 of 2 here], 5 µM.
Still for that read-out and setting: as for `CC(C)(C)/N=C(\N)Nc1ccccc1I`, the figure is more than 9.6 µM; as for `N=C(Nc1ccccc1/C=C/c1c(F)c(F)c(F)c(F)c1F)NC12CC3CC(CC(C3)C1)C2`, more than 10 µM.
`CC12CC3CC(C)(C1)CC(/N=C(\N)Nc1ccccc1/C=C/c1ccccc1)(C3)C2` came in with an IC50 of more than 10 µM.
Same read-out and setting: as for `CCc1ccc(NC(=N)Nc2ccc(CC)cc2)cc1`, the figure is 10.3 µM; as for `Cc1cc(N)ccc1N=C(N)Nc1cccc(O)c1`, more than 10 µM; as for `CC(C)(C)c1ccccc1N=C(N)Nc1ccccc1C(C)(C)C`, 38.3 µM.
Still for that read-out and setting: as for `N/C(=N\c1ccccc1[N+](=O)[O-])NC12CC3CC(CC(C3)C1)C2`, the figure is more than 10 µM; as for `CCc1cccc(NC(=N)Nc2cccc(CC)c2)c1`, 0.168 µM; as for `N=C(Nc1ccccc1I)Nc1ccccc1/C=C/c1ccccc1`, more than 10 µM.
Still for that read-out and setting: as for `Cc1ccccc1N=C(N)NC1CCCCC1`, the figure is 10 µM.
On to `CCCc1cccc(NC(=N)Nc2cccc(CCC)c2)c1`, for which the IC50 was found to be 2.11 µM. This IC50 is about 4.7-fold lower than that of the compound before.
Same read-out and setting: as for `N=C(Nc1cccc2ccccc12)Nc1cccc2ccccc12`, the figure is 0.134 µM; as for `Cc1ccccc1NC(N)=NC1CC2CCC1(C)C2(C)C` (stereo not drawn), 5 µM.
Compound `Cc1ccccc1/N=C(\N)NC1C2CC3CC(C2)CC1C3` (stereo not drawn) gave an IC50 of more than 10 µM.
Regarding `NC(=Nc1ccccc1-c1ccccc1)Nc1ccccc1-c1ccccc1`, the IC50 was more than 10 µM.
`Cc1ccc(N=C(N)Nc2ccc(C)cc2)cc1` yielded an IC50 of 13.3 µM.
Turning to `CC(C)c1ccc(NC(=N)Nc2ccc(C(C)C)cc2)cc1`, the IC50 turned out to be 26.8 µM.
As for `Cc1ccccc1NC(N)=NC1CC2CCC1C2` (stereo not drawn), the IC50 is more than 10 µM.
The same measure, in the same setting: for `CC(C)c1cccc(NC(=N)Nc2cccc(C(C)C)c2)c1` the value was 0.498 µM; for `N=C1N(c2ccccc2)CCN1c1ccccc1`, more than 10 µM; for `NC(=Nc1ccccc1-c1ccccc1)Nc1cccc2ccccc12`, more than 10 µM.
Compound `Cc1ccccc1/N=C(/N)Nc1ccccc1/C=C/c1ccccc1` registered an IC50 of more than 10 µM.
As to `Cc1ccccc1NC(=N)Nc1ccccc1C` [DITOLYLGUANIDINE], the IC50 came to 10.7 µM.

The target in the next test is Glutamate [NMDA] receptor. The test is described as §1. The class given is cell membranes, Cavia porcellus. The essentials:
as §2
With `N=C(Nc1ccccc1I)NC1CC2CCC1C2` (stereo not drawn), the IC50 is more than 10 µM.
Same read-out and setting: for `NC1=Nc2cccc3cccc(c23)N1` the value was more than 10 µM; for `CN=C(NC1CCCCC1)NC1CCCCC1`, more than 10 µM.
On the same count and under the same terms, for `Cc1ccccc1NC(N)=NC1CC2CCC1C2` (stereo not drawn) the value was more than 10 µM.

As usually defined, the IC50 is the midpoint of a concentration-inhibition curve.
